This is an account of results in ChEMBL document CHEMBL1123437, “Isozyme-specific enzyme inhibitors. 12. C- and N-methylmethionines as substrates and inhibitors of methionine adenosyltransferases of normal and hepatoma rat tissues” (J Med Chem, 1986).

Where “and” joins values, the source holds several entries; their conditions need not be identical. Equal entries are not always repeated.

The target of data set [1] is T1, S-adenosylmethionine synthetase (MAT 1 and MAT 2) (Rattus norvegicus) (UniProt P13444+P18298). Nature of the data set: Substrate activity as rate of conversion of [C14]-ATP to [C14]-Adomet in relation to KM value of methionine with M-T of rat methionine adenosyltransferase. The data set is classed as protein assay. The gist of the method: (§1)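 Kinetics with 0.4 mM [14C]ATP and 1.72 × 10^-6 units M-2 (kidney) or 1.58 × 10^-6 units M-T (hepatoma), 60 min, 37 °C, pH 8.2. Product resolved by paper electrophoresis and counted. KM and Vmax from linear double-reciprocal plots. Vmax expressed relative to L-Met = 100; reported as the relative Vmax/KM ratio.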

Data set [2] deals with T1, S-adenosylmethionine synthetase (MAT 1 and MAT 2) (Rattus norvegicus). The experiment in a line: Compound (3 mM) was tested for the inhibition of conversion of [14C]methionine to [14C]-AdoMet by M-T (hepatoma tissue) of rat methionine adenosyltransferase. It counts as protein assay. The gist of the method: (§2)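 Radiometric [14C]Met→[14C]AdoMet assay with partially purified rat MAT (M-2 from kidney, 8.6 × 10^-6 units; M-T from Novikoff hepatoma, 7.9 × 10^-6 units). Derivative at 3 mM, 2 mM MgATP, pH 8.2 Tris/KCl/MgCl2/DTT buffer, 37 °C, 10 min. Acid-stopped; supernatant counted on phosphocellulose discs. No-ATP incubations served as controls.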

The target of data set [3] is S-adenosylmethionine synthase isoform type-2 (Rattus norvegicus) (UniProt P18298). The experiment in a line: Compound (3 mM) was tested for the inhibition of conversion of [14C]methionine to [14C]AdoMet by M-2 (normal tissue) of rat methionine Adenosyltransferase. Summed up: as §2
Target sequence in this assay (P18298 whole entry, canonical isoform): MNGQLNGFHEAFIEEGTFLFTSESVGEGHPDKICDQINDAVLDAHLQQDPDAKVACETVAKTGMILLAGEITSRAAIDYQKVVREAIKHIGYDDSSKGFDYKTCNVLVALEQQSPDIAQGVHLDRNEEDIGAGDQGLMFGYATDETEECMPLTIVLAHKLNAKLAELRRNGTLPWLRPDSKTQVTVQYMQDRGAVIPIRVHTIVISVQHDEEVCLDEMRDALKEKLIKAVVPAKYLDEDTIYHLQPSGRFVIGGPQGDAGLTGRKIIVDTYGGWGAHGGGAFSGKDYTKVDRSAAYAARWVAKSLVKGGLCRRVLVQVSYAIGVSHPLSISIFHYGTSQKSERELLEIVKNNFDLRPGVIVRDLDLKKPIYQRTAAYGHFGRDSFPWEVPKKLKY
Data set [4] shares this target. Nature of the data set: Substrate activity of compound (4 mM) measured as the rate of conversion of [C14]-ATP to [C14]-Adomet in relation to KM value of methionine with rat Methionine adenosyltransferase II. The gist of the method: as §1
Target sequence in this assay (P18298 whole entry, canonical isoform): as above
Data set [5] in a line: Ratio of relative Vmax of normal tissue (M-2) form of rat methionine Adenosyltransferase to that of KM of normal tissue(M-2)form of rat methionine Adenosyltransferase. Summed up:
as §1

Data set [6] is described as follows: Ratio of Vmax of normal tissue (M-T) form of rat methionine Adenosyltransferase to that of KM of normal tissue(M-T)form of rat methionine Adenosyltransferase. The gist of the method: as §1
The target in data set [7] is T1, S-adenosylmethionine synthetase (MAT 1 and MAT 2) (Rattus norvegicus). The experiment in a line: Compound (3 mM) was tested for the inhibition of conversion of [14C]methionine to [14C]-AdoMet by M-T (hepatoma tissue) of rat methionine Adenosyltransferase. It counts as protein assay. Summed up:
as §2

The target is the same in data set [8]. Nature of the data set: […](M-T) of rat methionine adenosyl transferase. It counts as protein assay. Summed up: (§3)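 KM from linear double-reciprocal plots of velocity vs derivative concentration. Conditions: 0.4 mM [14C]ATP, 1.72 × 10^-6 units M-2 (rat kidney) or 1.58 × 10^-6 units M-T (Novikoff hepatoma), 60 min, 37 °C, Tris pH 8.2 with KCl/MgCl2/DTT. [14C]AdoMet derivative separated by paper electrophoresis and counted.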

Data set [9] has the same target. The experiment in a line: Substrate activity of compound (4 mM) measured as the rate of conversion of [C14]-ATP to [C14]-Adomet in relation to KM value of methionine with M-T of rat MAT. It counts as protein assay. Summed up:
as §1

In data set [10] the test system is CSCC(C)C(N)C(=O)O. The experiment in a line: (§4) Substrate activity with […] form of rat methionine Adenosyltransferase. It counts as protein assay.
The subject of data set [11] is CSCC[C@H](N)C(=O)O. The description is as §4. It counts as protein assay.
For the next data set, the system named is CSC[C@@H](C)C(N)C(=O)O. The experiment in a line: (§5) Substrate activity with […] (M-T) form of rat methionine adenosyltransferase. It counts as protein assay.
The test system of a further data set is CSCC[C@](C)(N)C(=O)O. Described as §5. The data set is classed as protein assay.
The target in data set [12] is S-adenosylmethionine synthase isoform type-2 (Rattus norvegicus) (UniProt P18298). Nature of the data set: Compound (3 mM) was tested for the inhibition of conversion of [14C]methionine to [14C]AdoMet by rat Methionine adenosyltransferase II. The gist of the method:
as §2
Target sequence in this assay (P18298 whole entry, canonical isoform): as above

The target is the same in data set [13]. Nature of the data set: Substrate activity of compound (4 mM) measured as the rate of conversion of [C14]-ATP to [C14]-Adomet in relation to KM value of methionine rat Methionine adenosyltransferase II. Summed up:
as §1
Target sequence in this assay (P18298 whole entry, canonical isoform): as above

In data set [14] the target is T1, S-adenosylmethionine synthetase (MAT 1 and MAT 2) (Rattus norvegicus). The experiment in a line: Substrate level that produces half the maximal velocity(M-T) of rat methionine adenosyltransferase. It counts as protein assay. The gist of the method:
as §3

Data set [15] shares this target. Nature of the data set: Compound (3 mM) was tested for the inhibition of conversion of [14C]methionine to [14C]AdoMet by M-T (hepatoma tissue) of methionine adenosyltransferase. The data set is classed as protein assay. The gist of the method: as §2
Data set [16] shares this target. Nature of the data set: Rate of conversion of [C14]-ATP to [C14]-Adomet in relation to KM value of methionine with methionine adenosyltransferase. It counts as protein assay. Summed up: as §1
Data set [17] addresses S-adenosylmethionine synthase isoform type-2 (Rattus norvegicus) (UniProt P18298). The experiment in a line: (§6) Substrate activity with rat Methionine adenosyltransferase II. Particulars: concentration not given here. The gist of the method: (§7)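 Derivative at 4 mM with [14C]ATP and 1.6 × 10^-5 units rat MAT, 1 h at 37 °C. [14C]AdoMet derivative separated by paper electrophoresis (pH 5.0 acetate) and counted. Result given as cpm per 10 µL above a control lacking the derivative. At least twice control counts scored as substrate activity.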
Target sequence in this assay (P18298 whole entry, canonical isoform): as above

In data set [18] the target is T1, S-adenosylmethionine synthetase (MAT 1 and MAT 2) (Rattus norvegicus). Nature of the data set: Substrate activity with […](M-Tform of rat methionine adenosyltransferase. It counts as protein assay. Particulars: concentration not given here. Summed up:
as §7

Data set [19] deals with S-adenosylmethionine synthase isoform type-2 (Rattus norvegicus) (UniProt P18298). The experiment in a line: Rate of conversion of [C14]-ATP to [C14]-Adomet in relation to KM value of methionine with Methionine adenosyltransferase II. Summed up: as §1
Target sequence in this assay (P18298 whole entry, canonical isoform): as above
The target in data set [20] is T1, S-adenosylmethionine synthetase (MAT 1 and MAT 2) (Rattus norvegicus). Nature of the data set: Substrate level that produces half the maximal velocity(M-2) of rat methionine adenosyltransferase. The data set is classed as protein assay. The gist of the method: as §3
Data set [21] has the same target. Nature of the data set: Substrate level that produces half the maximal velocity(M-2) of rat methionine adenosyl transferase. It counts as protein assay. The gist of the method: as §3
Data set [22] has as its target S-adenosylmethionine synthase isoform type-2 (Rattus norvegicus) (UniProt P18298). Nature of the data set: Substrate activity of compound (4 mM) measured as the rate of conversion of [C14]-ATP to [C14]-Adomet in relation to KM value of methionine of rat Methionine adenosyltransferase II. Summed up: as §1
The subject of a further data set is CSC(C)C[C@@H](N)C(=O)O. The description is as §6.
In data set [23] the test system is CS[C@H](C)C[C@H](N)C(=O)O. The data set is described as §6.
For data set [24], the system named is CSCC(C)C(N)C(=O)O. Described as §6.
Data set [25] relates to CSCC[C@H](N)C(=O)O. Described as §6.
Data set [26] has as its target S-adenosylmethionine synthase isoform type-2 (Rattus norvegicus) (UniProt P18298). The experiment in a line: Substrate activity with normal tissue form of rat Methionine adenosyltransferase II.
Target sequence in this assay (P18298 whole entry, looked up, canonical isoform): as the sequence (P18298 whole entry, canonical isoform) above

S-adenosylmethionine synthase isoform type-2 (Rattus norvegicus), P18298, sequence (P18298 whole entry, canonical isoform): as above
S-adenosylmethionine synthetase (MAT 1 and MAT 2) (Rattus norvegicus) (from UniProt P13444+P18298), sequence (P18298 whole entry, looked up): as the sequence (P18298 whole entry, canonical isoform) above
S-adenosylmethionine synthetase (MAT 1 and MAT 2) (Rattus norvegicus) (from UniProt P13444+P18298), sequence (P13444 whole entry, looked up): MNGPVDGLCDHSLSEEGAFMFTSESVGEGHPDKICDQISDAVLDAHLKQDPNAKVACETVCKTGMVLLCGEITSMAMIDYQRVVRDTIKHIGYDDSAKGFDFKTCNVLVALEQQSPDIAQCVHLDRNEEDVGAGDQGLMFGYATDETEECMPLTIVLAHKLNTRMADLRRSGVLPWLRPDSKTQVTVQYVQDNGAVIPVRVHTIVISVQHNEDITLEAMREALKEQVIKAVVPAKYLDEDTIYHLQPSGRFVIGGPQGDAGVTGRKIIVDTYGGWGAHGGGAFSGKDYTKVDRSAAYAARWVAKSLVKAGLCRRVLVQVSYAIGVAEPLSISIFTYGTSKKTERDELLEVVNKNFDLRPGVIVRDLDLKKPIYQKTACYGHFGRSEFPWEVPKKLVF

For the molecule `CS[C@@H](C)C[C@@H](N)C(=O)O`, the Substrate activity in data set [1] came out at 173 c.p.m; in [4], 30 c.p.m. The figures for the inhibition in [2] and in data set [3] were 14% and 9.7%, respectively.

Take `CSCC(C)C(N)C(=O)O` (stereo not drawn): the Ratio in data set [5] turned out to be 4.4; in data set [6] it was 8.6. The results for the inhibition in data set [7] and in data set [3] were 65% and 68%, respectively. In addition, in data set [8], the Relative Vmax is 27 and 12. Moreover, the Substrate activity in data set [4] was 838 c.p.m; in [9], 701 c.p.m.

Regarding “S-adenosylmethionine synthetase (MAT 1 and MAT 2) (Rattus norvegicus) (from UniProt P13444+P18298)”, the Michaelis constant (Km) with CSCC(C)C(N)C(=O)O [10] came out at 1.4 mM; in the data set with CSCC[C@H](N)C(=O)O [11], 0.0156 mM; with CSC[C@@H](C)C(N)C(=O)O, 20 mM; with CSCC[C@](C)(N)C(=O)O it was 21 mM.

In the case of `CSCC[C@](C)(N)C(=O)O`, the values for the Substrate activity in [1] and in data set [13] were 241 c.p.m and 49 c.p.m, respectively. Moreover, the Ratio in data set [6] amounted to 1.3. Besides, the inhibition was 15% in [12] and 11% in data set [2]. The molecule also had a Relative Vmax in [14] of 27.

Regarding `CSCC[C@@](C)(N)C(=O)O`, the Substrate activity in data set [1] was found to be 40 c.p.m; in data set [4], 41 c.p.m. In addition, the inhibition in data set [15] amounted to 3.7%; in [3] it was 4.8%.

Take `CSC[C@@H](C)[C@H](N)C(=O)O`: the Substrate activity was 191 c.p.m in data set [1] and -10 c.p.m in data set [4]. Besides, the inhibition in data set [12] was found to be 17%; in data set [2], 6.6%.

For `CN[C@@H](CCSC)C(=O)O`, the Substrate activity in data set [1] was 36 c.p.m; in [4], -9 c.p.m. Moreover, the inhibition in data set [12] was 2.9%; in data set [2] it was 0%.

`CNCCC(N)C(=O)O` (stereo not drawn): the Substrate activity worked out at 33 cpm in [16] and 37 cpm in data set [19]. Moreover, the inhibition was found to be 6.6% in [17] and 0% in data set [18].

Regarding `CSC(C)C[C@@H](N)C(=O)O` (stereo partly drawn), in [5], the Ratio stood at 2.6. Also, the values for the Substrate activity in [1] and in data set [4] were 272 c.p.m and 624 c.p.m, respectively. In addition, the inhibition in data set [12] stood at 29%; in [2] it was 24%. The same molecule showed a Relative Vmax in data set [20] of 26.

Take `CS[C@H](C)C[C@H](N)C(=O)O`: the Ratio in data set [5] came out at 1.9. The figures for the Substrate activity in [1] and in [4] were 731 c.p.m and 506 c.p.m, respectively. Besides, the figures for the inhibition in data set [12] and in data set [2] were 24% and 15%, respectively. Further, the Relative Vmax in [20] is 27.

For `CSC[C@@H](C)[C@@H](N)C(=O)O`, in data set [5], the Ratio was found to be 0.9. The Substrate activity in data set [1] was 381 c.p.m; in data set [4], 333 c.p.m. In addition, the figures for the inhibition in data set [12] and in data set [2] were 21% and 15%, respectively. In addition, the Relative Vmax in data set [21] worked out at 26.

Turning to `CSC[C@@H](C)C(N)C(=O)O` (stereo partly drawn), the Substrate activity came to 348 c.p.m in [1] and 38 c.p.m in data set [22]. In data set [6], the Ratio was 1.8. Also, the inhibition was 15% in data set [12] and 8.7% in [2]. In data set [14], this molecule returned a Relative Vmax of 37.

For the molecule “S-adenosylmethionine synthase isoform type-2 (Rattus norvegicus), P18298”, the Km in the data set on CSC(C)C[C@@H](N)C(=O)O came to 10 mM; in [23] it was 14 mM; with CSCC(C)C(N)C(=O)O [24], 6.1 mM; with CSCC[C@H](N)C(=O)O [25], 0.005 mM; in [26], 29 mM.

Regarding `CCCCN[C@@H](CCSC)C(=O)O`, the Substrate activity is 13 c.p.m in data set [1] and -15 c.p.m in data set [4]. For the same molecule, the inhibition in data set [15] and in [12] was 0% each time.

Consider `CSCC[C@H](N)C(=O)O`, for which the Ratio turned out to be 20000 in data set [5] and 6400 in data set [6]. Besides, the Relative Vmax in [8] amounted to 100.

The term inhibition denotes the change of the read-out against control, counted positive when it falls. The term Km denotes the concentration of substrate that gives half-maximal velocity.
